ChEMBL document CHEMBL3259755, “Synthesis, antinociceptive activity and pharmacokinetic profiles of nicorandil and its isomers” (Bioorg Med Chem, 2014)
Active and inactive are the calls of the source.

Key:
[1] = tested on: Mus musculus; test: Antinociceptive activity in Swiss mouse assessed as inhibition of formaldehyde-induced nociceptive response in right hind paw at 50 to 150 mg/kg, po administered 5 mins followed by formaldehyde challenge measured over 5 mins; type: functional, organism-based
Method in brief: (§1)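 Female Swiss mice received compound p.o. (50, 100 or 150 mg/kg in 0.5% CMC) 5 min before s.c. injection of 0.92% formaldehyde (20 µL) into the right hindpaw. Licking time was recorded at 0–5 min and 15–30 min; n = 9. ANOVA with Newman–Keuls.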

[2] = tested on: Mus musculus; test: Antinociceptive activity in Swiss mouse assessed as inhibition of formaldehyde-induced nociceptive response in right hind paw at 50 to 150 mg/kg, po administered 5 mins followed by formaldehyde challenge measured for 15 to 30 mins; type: functional, organism-based; method in brief: as §1
[3] = tested on: Mus musculus; test: Antinociceptive activity in Swiss mouse assessed as inhibition of formaldehyde-induced nociceptive response in right hind paw at 150 mg/kg, po administered 1 hr followed by formaldehyde challenge measured over 5 mins; type: functional, organism-based; design: dose 150 mg/kg
Method in brief: (§2)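 Female Swiss mice received vehicle (0.5% CMC, 4 ml/kg) or compound p.o. at 50–150 mg/kg, or at 3–30 mg/kg, 1 h before 20 µL of 0.92% formaldehyde s.c. into the dorsal right hindpaw. Paw-licking time was scored at 0–5 min (first phase) and 15–30 min (second phase). n = 9. Data: mean ± S.E.M., one-way ANOVA with Newman–Keuls.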

[4] = tested on: Mus musculus; test: Antinociceptive activity in Swiss mouse assessed as inhibition of formaldehyde-induced nociceptive response in right hind paw at 150 mg/kg, po administered 1 hr followed by formaldehyde challenge measured 15 to 30 mins; type: functional, organism-based; design: dose 150 mg/kg; method in brief: as §2
[5] = tested on: Mus musculus; test: Antinociceptive activity in Swiss mouse assessed as inhibition of formaldehyde-induced nociceptive response in right hind paw at 100 mg/kg, po administered 1 hr followed by formaldehyde challenge measured over 5 mins; type: functional, organism-based; design: dose 100 mg/kg; method in brief: as §2
[6] = tested on: Mus musculus; test: Antinociceptive activity in Swiss mouse assessed as inhibition of formaldehyde-induced nociceptive response in right hind paw at 100 mg/kg, po administered 1 hr followed by formaldehyde challenge measured for 15 to 30 mins; type: functional, organism-based; design: dose 100 mg/kg; method in brief: as §2
[7] = tested on: Mus musculus; test: Toxicity in Swiss mouse assessed as time spent on rotating rod at 150 mg/kg, po administered 1 hr prior to testing (reference value: 120 secs); type: organism-based; design: dose 150 mg/kg, route oral; settings: in vivo
Method in brief: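 Female Swiss mice were trained on a rota-rod (14 rpm) over 3 days, with a 2 min cut-off. After baseline timing, they were dosed p.o. with vehicle (0.5% CMC, 4 ml/kg), compound at 150 mg/kg, or phenobarbital 40 mg/kg as positive control, and retested 1 h later. n = 9.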

[8] = Cmax in Swiss mouse at 100 mg/kg, po by LC-MS/MS analysis; type: ADME, organism-based; design: dose 100 mg/kg, route oral; settings: in vivo
Method in brief: (§3)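 Female Swiss mice (25–30 g), fasted 12 h, given 100 mg/kg p.o. as a suspension in 0.5% CMC (4 mL/kg). Heparinized blood was centrifuged and plasma stored at −70 °C. Plasma was run by LC–MS/MS on a C18 column with methanol/2 mM ammonium acetate + 0.03% formic acid (33:67). Values are mean ± S.E.M.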

[9] = Tmax in Swiss mouse at 100 mg/kg, po by LC-MS/MS analysis; type: ADME, organism-based; design: dose 100 mg/kg, route oral; settings: in vivo; method in brief: as §3
[10] = AUC (0 to t) in Swiss mouse at 100 mg/kg, po by LC-MS/MS analysis; type: ADME, organism-based; design: dose 100 mg/kg, route oral; settings: plasma; method in brief: as §3
[11] = AUC (0 to infinity) in Swiss mouse at 100 mg/kg, po by LC-MS/MS analysis; type: ADME, organism-based; design: time infinity, dose 100 mg/kg, route oral; settings: plasma; method in brief: as §3
[12] = Half life in Swiss mouse at 100 mg/kg, po by LC-MS/MS analysis; type: ADME, organism-based; design: dose 100 mg/kg, route oral; settings: in vivo; method in brief: as §3
[13] = tested on: Plasma; test: Drug metabolism in Swiss mouse plasma assessed as nitrite level at 100 mg/kg, po measured after 0.25 to 3 hrs by Griess assay; type: ADME, organism-based; design: dose 100 mg/kg, route oral; settings: in vivo
Method in brief: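 Female Swiss mice fasted 12 h received vehicle (0.5% CMC, 4 ml/kg) or compound at 100 mg/kg p.o. After ketamine/xylazine anesthesia at 15 min, 1 h and 3 h, blood was taken from the abdominal artery to avoid hemolysis. Heparinized plasma, stored at −70 °C, was mixed 1:1 with Griess reagent for 10 min at room temperature. A540 read against blank plasma; n = 7.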

[14] = tested on: Plasma; test: Drug metabolism in Swiss mouse plasma assessed as formation of nicotinamide at 100 mg/kg, po after 10 hrs by LC-MS/MS analysis; type: ADME, organism-based; design: dose 100 mg/kg, route oral; settings: in vivo
Method in brief: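 Female Swiss mice fasted 12 h received 100 mg/kg p.o. in 0.5% CMC. Six mice per time point were sampled by decapitation from 5 min to 10 h, plus six untreated controls. Heparinized plasma stored at −70 °C. Nicotinamide measured by LC–MS/MS (C18, methanol/ammonium acetate–formic acid mobile phase).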

[15] = tested on: Mus musculus; test: Antinociceptive activity in po dosed Swiss mouse assessed as inhibition of formaldehyde-induced nociceptive response in right hind paw administered 1 hr followed by formaldehyde challenge measured over 5 mins; type: functional, organism-based; method in brief: as §2
[16] = tested on: Mus musculus; test: Antinociceptive activity in Swiss mouse assessed as inhibition of formaldehyde-induced nociceptive response in right hind paw at 100 to 150 mg/kg, po administered 1 hr followed by formaldehyde challenge measured 15 to 30 mins; type: functional, organism-based; method in brief: as §2
[17] = tested on: Mus musculus; test: Antinociceptive activity in Swiss mouse assessed as inhibition of formaldehyde-induced nociceptive response in right hind paw at 3 to 30 mg/kg, po administered 1 hr followed by formaldehyde challenge; type: functional, organism-based; method in brief: as §2
[18] = tested on: Mus musculus; test: Toxicity in Swiss mouse assessed as time spent on rotating rod at 40 mg/kg, po administered 1 hr prior to testing (reference value: 119 +/- 1 secs); type: organism-based; design: dose 40 mg/kg, route oral; settings: in vivo

Which results are given for `O=C(NCCO)c1ccncc1`?
inhibition [1]: inactive; inhibition [2]: inactive

Which inhibition [1] does the source give for `O=C(NCCO)c1ccccn1` here?
The inhibition was “inactive”.

What about the inhibition [2] of the same compound?
Its inhibition is “inactive”.

Which inhibition [1] does the source give for `O=C(NCCO)c1cccnc1` here?
Its inhibition is “inactive”.

What about the inhibition [2] of the same compound?
The inhibition was “inactive”.

Which inhibition [3] does the source give for `O=C(NCCO[N+](=O)[O-])c1ccccn1` here?
Its inhibition is “Active”.

And the inhibition [4]?
The inhibition was “Active”.

What about the inhibition [1] of the same compound?
The inhibition was “inactive”.

And the inhibition [2]?
Its inhibition is “inactive”.

And the inhibition [5]?
Its inhibition is “Active”.

And the inhibition [6]?
The inhibition was “Active”.

And the Time [7]?
The Time was 120 s.

And the Cmax [8]?
The Cmax was 30800 ng/mL.

And the Tmax [9]?
Its Tmax is 6.6 min.

What about the AUC(0-t) [10] of the same compound?
Its AUC(0-t) is 10.1 µg·h/mL.

What about the AUC(0-inf) [11] of the same compound?
Its AUC(0-inf) is 10.1 µg·h/mL.

What about the half-life [12] of the same compound?
Its half-life is 66 min.

And the Drug metabolism [13]?
The Drug metabolism was “metabolite_notdetected”.

What about the Drug metabolism [14] of the same compound?
The Drug metabolism was “metabolite_detected”.

Which results are given for `O=C(NCCO[N+](=O)[O-])c1cccnc1` [NICORANDIL]?
inhibition [15]: Dose-dependent effect; inhibition [16]: Active; inhibition [17]: inactive; inhibition [5]: Active; inhibition [6]: Active; Time [7]: 120 s; Cmax [8]: 42600 ng/mL; Tmax [9]: 40.2 min; AUC(0-t) [10]: 121 µg·h/mL; AUC(0-inf) [11]: 123 µg·h/mL; half-life [12]: 90 min; Drug metabolism [13]: metabolite_detected; Drug metabolism [14]: metabolite_detected

With `CCC1(c2ccccc2)C(=O)NC(=O)NC1=O` [PHENOBARBITAL] as the compound, how does the Time [18] read?
The Time was 26 s.

For `O=C(NCCO[N+](=O)[O-])c1ccncc1`, which inhibition [16] is on record?
The inhibition was “Active”.

What about the inhibition [5] of the same compound?
Its inhibition is “Active”.

And the inhibition [6]?
Its inhibition is “Active”.

And the Time [7]?
Its Time is 120 s.

And the Cmax [8]?
Its Cmax is 49400 ng/mL.

And the Tmax [9]?
Its Tmax is 52.8 min.

What about the AUC(0-t) [10] of the same compound?
Its AUC(0-t) is 160 µg·h/mL.

What about the AUC(0-inf) [11] of the same compound?
Its AUC(0-inf) is 160 µg·h/mL.

What about the half-life [12] of the same compound?
Its half-life is 45.6 min.

And the Drug metabolism [13]?
Its Drug metabolism is “metabolite_detected”.

And the Drug metabolism [14]?
Its Drug metabolism is “metabolite_detected”.
